Assay [1] deals with Human immunodeficiency virus 2. The assay can be described thus: Effective concentration of compound to inhibit human immunodeficiency virus HIV-2 multiplication in CEM wild type cells. The class given is functional, organism-based. Conditions: Human immunodeficiency virus 2, CCRF-CEM. In a few lines:
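CEM wild-type cells were infected at 0.005 MOI and held 6 days in growth medium containing the compound dilutions, alongside untreated infected and uninfected controls. HIV-1 or HIV-2 antigen was detected by ELISA. EC50 was interpolated from plots of percent inhibition versus concentration.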

The subject of assay [2] is MT4. The assay can be described thus: Cytotoxic concentration required to reduce the viability of normal uninfected MT-4 cells. The class given is functional. As to conditions: Homo sapiens. In a few lines: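 Uninfected MT-4 cultures were grown with the same compound dilutions as the antiviral assay, run in parallel. A 30% inhibition of cell growth relative to control cultures counted as significant. CC50 was interpolated from plots of percent inhibition versus compound concentration.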

Assay [3] concerns Human immunodeficiency virus 2. Description: Effective dose was measured against human immunodeficiency virus type 2 in thymidine-kinase-deficient CEM Cells; experiment 1. In kind it is functional. As to conditions: Human immunodeficiency virus 2, CCRF-CEM; read-out: ED50 (the source's name). In outline: (§1)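 HIV-2 strain SBL 6669 in CEM TK- cells, infected at 0.005 MOI and kept with compound dilutions for 6 days, with infected and uninfected controls. Readout was HIV-2 antigen ELISA. The 50% effective value was interpolated from % inhibition versus concentration plots. Each line is one of three independent tests.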

Assay [4] relates to Human immunodeficiency virus 1. The assay can be described thus: Effective concentration of compound to inhibit human immunodeficiency virus HIV-1 wild type strain IIIB multiplication in MT-4 infected cells. In kind it is functional, organism-based. In a few lines:
(§2)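 MT-4 cells were infected at 0.005 MOI and cultured 6 days in growth medium (RPMI 1640, 10% heat-inactivated FCS, antibiotics) with the compound dilutions. Infected and uninfected cultures without compound ran in parallel. HIV expression was quantified indirectly by MTT assay. EC50 was interpolated from plots of percent inhibition versus concentration.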

For assay [5], the system named is Human immunodeficiency virus 2. Description: Effective dose was measured against human immunodeficiency virus type 2 in thymidine-kinase-deficient CEM Cells; experiment 2. Conditions: Human immunodeficiency virus 2, CCRF-CEM; read-out: ED50 (the source's name). In kind it is functional. In outline: as §1
Assay [6] relates to CCRF-CEM. Description: Cytotoxic concentration was measured in CEM wild-type/thymidine-kinase-deficient CEM Cells. The class given is functional. As to conditions: Homo sapiens. In outline: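 Uninfected CEM wild-type and CEM TK- cultures were exposed to the compound dilutions in parallel with the antiviral tests. Cell growth inhibition of 30% versus control cultures was considered significant. CC50 was interpolated from plots of percent inhibition against concentration.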

Assay [7] concerns Human immunodeficiency virus 1. The assay can be described thus: Effective concentration of compound to inhibit human immunodeficiency virus HIV-1 strain N119 multiplication in MT-4 infected cells. In kind it is functional, organism-based. In a few lines: as §2
Assay [8] has as its system Human immunodeficiency virus 2. The assay can be described thus: Effective dose was measured against human immunodeficiency virus type 2 in thymidine-kinase-deficient CEM Cells; experiment 3. In kind it is functional. Conditions: Human immunodeficiency virus 2, CCRF-CEM; read-out: ED50 (the source's name). In outline: as §1
For assay [9], the system named is Human immunodeficiency virus 2. The assay can be described thus: Effective concentration of compound to inhibit human immunodeficiency virus HIV-2 multiplication in MT-4 infected cells. The class given is functional, organism-based. In outline:
as §2

Assay [10] concerns Human immunodeficiency virus 2. Description: Effective concentration of compound to inhibit human immunodeficiency virus HIV-2 multiplication in thymidine-kinase-deficient CEM cells. The class given is functional, organism-based. As to conditions: Human immunodeficiency virus 2, CCRF-CEM. In a few lines: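 Thymidine-kinase-deficient CEM cells were infected with HIV-2 at 0.005 MOI and incubated 6 days with compound dilutions, alongside infected and uninfected controls without compound. Virus expression was quantified by HIV-2 antigen ELISA. ED50 was interpolated from percent inhibition versus concentration plots; three independent tests.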

Assay [11] has as its system Human immunodeficiency virus 1. Description: Effective concentration of compound to inhibit human immunodeficiency virus HIV-1 wild type strain IIIB multiplication in thymidine-kinase-deficient CEM cells. In kind it is functional, organism-based. Conditions: Human immunodeficiency virus 1, CCRF-CEM. In a few lines: (§3)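 HIV-1 strains HTLV-IIIB (wild type) and N119 (RT Y181C) were grown in H9 cells in RPMI 1640 with 10% heat-inactivated FCS. CEM wt or CEM TK- cells were infected at 0.005 MOI with compound dilutions for 6 days, alongside infected and uninfected controls. HIV expression was read by HIV-1 antigen ELISA. IC50 was interpolated from % inhibition versus concentration plots.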

Assay [12] relates to Human immunodeficiency virus 1. The assay can be described thus: Effective concentration of compound to inhibit human immunodeficiency virus HIV-1 strain N119 multiplication in thymidine-kinase-deficient CEM cells. In kind it is functional, organism-based. Conditions: Human immunodeficiency virus 1, CCRF-CEM. In outline:
as §3

The subject of assay [13] is Human immunodeficiency virus 1. The assay can be described thus: Effective concentration of compound to inhibit human immunodeficiency virus HIV-1 wild type strain IIIB multiplication in CEM wild type cells. In kind it is functional, organism-based. Conditions: Human immunodeficiency virus 1, CCRF-CEM. In outline: as §3
Assay [14] relates to Human immunodeficiency virus 1. The assay can be described thus: Effective concentration of compound to inhibit human immunodeficiency virus HIV-1 strain N119 multiplication in CEM wild type cells. The class given is functional, organism-based. Conditions: Human immunodeficiency virus 1, CCRF-CEM. In outline: as §3

As usually defined, the CC50 is the concentration giving 50% cytotoxicity.

Consider `CCc1c(Cc2cc(C)cc(C)c2)n(COCc2ccc(O[P@](=O)(OCCSC(=O)C(C)(C)C)OC[C@@H]3C=C[C@H](n4cc(C)c(=O)[nH]c4=O)O3)cc2)c(=O)[nH]c1=O`, for which the EC50 in assay [1] is 100 nM; in assay [3] it was 3000 nM; in assay [4] it was 3 nM; in assay [5], 2000 nM; in [7] it was 400 nM; in [8], 2000 nM. Further, the EC50 worked out at 4000 nM in assay [9] and 2000 nM in [10]. For the same compound, the CC50 in [2] is 35000 nM; in [6], 32000 nM.

`CCc1c(Cc2cc(C)cc(C)c2)n(COC/C=C/c2ccc(OC(=O)c3ccccc3)cc2)c(=O)[nH]c1=O` came in with a CC50 in assay [2] of 35000 nM. For the same compound, the EC50 in assay [4] amounted to 5 nM; in assay [7] it was 1000 nM.

Turning to `CCc1c(Cc2cc(C)cc(C)c2)n(COC/C=C/c2ccc(O)cc2)c(=O)[nH]c1=O`, the EC50 was greater than 10000 nM in assay [1]; 20 nM in assay [4]; 6 nM in assay [11]; 200 nM in assay [12]; 2 nM in assay [13]; 2400 nM in [7]. In addition, the EC50 in assay [9] was greater than 10000 nM; in [10] it was greater than 10000 nM; in [14] it was 400 nM. Besides, the CC50 in [2] turned out to be 35000 nM; in assay [6], 32000 nM.

Take `CCc1c(Cc2cc(C)cc(C)c2)n(COC/C=C/c2ccc(O[P@](=O)(OCCSC(=O)C(C)(C)C)OC[C@@H]3C=C[C@H](n4cc(C)c(=O)[nH]c4=O)O3)cc2)c(=O)[nH]c1=O`: the EC50 in assay [1] was determined as 100 nM; in assay [3], 3000 nM; in [4], 40 nM; in [11], 5 nM; in assay [5] it was 4000 nM; in assay [12] it was 200 nM. In addition, the EC50 in [13] came to 10 nM; in assay [7] it was 3300 nM; in assay [8], 5000 nM; in assay [10], 4000 nM; in [14] it was 300 nM. Further, the CC50 is 35000 nM in assay [2] and 32000 nM in assay [6].

With `CCOCn1c(Cc2ccccc2)c(C(C)C)c(=O)n(C(=O)c2ccc(OP(=O)(OCCSC(=O)C(C)(C)C)OCC3C=CC(n4cc(C)c(=O)[nH]c4=O)O3)cc2)c1=O` (centres undefined), the EC50 in assay [1] was 20 nM; in [3], 3000 nM; in [4], 30 nM; in [11] it was 6 nM; in assay [5], 3000 nM; in [12], 300 nM. In addition, the EC50 was determined as 30 nM in assay [13]; 2700 nM in [7]; 4000 nM in assay [8]; 3000 nM in [10]; 30 nM in [14]. Further, the figures for the CC50 in assay [2] and in assay [6] were 35000 nM and 32000 nM, respectively.

Turning to `CCc1c(Cc2cc(C)cc(C)c2)n(COCc2ccc(OCc3ccccc3)cc2)c(=O)[nH]c1=O`, in assay [2], the CC50 was determined as 12000 nM. In addition, the EC50 in assay [4] came out at 30 nM; in [7], 300 nM.

In the case of `CCOCn1c(Cc2ccccc2)c(C(C)C)c(=O)[nH]c1=O` [EMIVIRINE], the EC50 in [1] was greater than 10000 nM; in assay [11], greater than 10000 nM; in assay [12], greater than 10000 nM; in [13], 30 nM; in [7] it was 79000 nM; in assay [9], greater than 10000 nM. Besides, the values for the EC50 in assay [10] and in assay [14] were greater than 10000 nM and greater than 100000 nM, respectively. Moreover, the CC50 in [2] and in assay [6] was greater than 100000 nM each time.

Consider `Cc1cn([C@H]2C=C[C@@H](CO)O2)c(=O)[nH]c1=O` [STAVUDINE], for which the EC50 in assay [1] is 100 nM; in assay [4], 500 nM; in assay [11] it was greater than 10000 nM; in [12], greater than 10000 nM; in [13] it was 300 nM; in assay [7], 1800 nM. The results for the EC50 in [9], in assay [10] and in [14] were 500 nM, greater than 10000 nM and 800 nM, respectively. Besides, the CC50 in [2] and in assay [6] was greater than 100000 nM each time.

For the origin of these results see ChEMBL document CHEMBL1142669, “Synthesis and evaluation of double-prodrugs against HIV. Conjugation of D4T with 6-benzyl-1-(ethoxymethyl)-5-isopropyluracil (MKC-442, emivirine)-type reverse transcriptase inhibitors via the SATE prodrug approach” (J Med Chem, 2005).
